From PubChem BioAssay
Compounds with a hit are over-represented: about 2.5% of the library has one in this group of screens.
NTR1 agonist: agonists of human neurotensin receptor NTR1; AID 493036; P30989; activation, % at 20 µM; 330,000 tested, 0.17% active; NTR1-U2OS beta-arrestin-GFP spot imaging, agonist mode;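 active = activation at or above 40% of the spot to cytoplasm intensity ratio, with at least 20 cells analyzed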;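 also: 0% = DMSO without peptide and 100% = 100 nM NTR1 peptide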
MC4R antagonist: antagonists of human melanocortin 4 receptor (MC4R); P32245; MC4R-expressing cells, MTII-stimulated cAMP, LANCE TR-FRET; inhibition, % at 6.5 µM; 360,000 tested, 0.48% active; AID 540295;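 active = inhibition above its plate's cutoff, the mean of tested wells on that plate plus 3 SD, cut at about 29% in these data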;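 also: 0% = Melanotan II alone and 100% = Melanotan II plus saturating MCL0020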
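Material – human MC4R-expressing U2OS cells · Repeats – no replicates · Detection – TR-FRET with Eu-cAMP and labeled anti-cAMP, 671 nm · Times – compound 30 min, challenge 1 h, detection 1 h · Compound – single nominal compound dose of 6.5 µM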
NR1D1 modulator: Rev-erb alpha (human) modulation; P20393; Rev-erbα–FITC-DNA binding, fluorescence polarization, 90 min; activity, % at 10 µM; 370,000 tested, 0.79% active; AID 1259318;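 active = activity above about 14%, limit read from the data; passing the limit was not always enough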;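 also: 0% = DMSO wells with 35 nM protein and 100% = DMSO wells with 750 nM protein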
MC4R barr agon: activates human MC4R beta-arrestin recruitment. activation, % at 8.9 µM. 360,000 tested, 0.98% active. P32245. U2OS MC4R beta-arrestin complementation, luminescence; percent of melanotan II response, DMSO zero. AID 540308;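 active = activation above a per-plate cutoff, the mean activation of sample wells on that plate plus 3 SD, cut at about 8% in these data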
PG9 Ab binder: PG9 antibody binding by small molecule. TR-FRET gp120-PG9 antibody binding. inhibition, % at 6.7 µM. AID 624416. 360,000 tested, 0.43% active; in the data active = inhibition above about 8.5%
MC4R barr ag: human MC4R beta-arrestin agonism confirmation; shares compounds with MC4R barr agon; U2OS MC4R beta-arrestin recruitment, luminescence; scaled DMSO 0%, Melanotan II 100%; activation, % at 8.9 µM; 2,400 tested, 31% active; AID 602192;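 active = mean activation across replicates above the hit cutoff set in the earlier primary screen, cut at about 8% in these data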
MOR-DOR barr ag: activates mu-delta opioid heterodimer, MC4R agonist counter-screen | shares compounds with MC4R barr agon | U2OS PathHunter beta-arrestin, beta-gal luminescence; percent of deltorphin B response, DMSO zero | activation, % at 9.2 µM | 2,400 tested, 5.8% active;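 active = mean activation across replicates exceeds the hit threshold derived in the earlier primary screen, cut at about 18% in these data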;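 also: 100% = deltorphin B at 0.9 µM final and 0% = DMSO alone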
Target sequence (P35372 whole entry, looked up): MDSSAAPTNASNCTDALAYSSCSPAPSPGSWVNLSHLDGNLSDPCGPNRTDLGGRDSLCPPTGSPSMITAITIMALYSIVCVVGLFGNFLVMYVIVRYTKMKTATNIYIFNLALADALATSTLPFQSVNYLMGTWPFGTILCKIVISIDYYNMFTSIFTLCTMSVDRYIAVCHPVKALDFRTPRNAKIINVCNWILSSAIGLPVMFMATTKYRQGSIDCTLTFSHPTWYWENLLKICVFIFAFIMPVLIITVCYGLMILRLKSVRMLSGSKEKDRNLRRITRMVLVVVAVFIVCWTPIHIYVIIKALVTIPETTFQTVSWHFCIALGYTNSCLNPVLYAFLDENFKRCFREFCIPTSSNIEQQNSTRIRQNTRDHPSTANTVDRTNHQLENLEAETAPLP
Target sequence (P41143 whole entry, looked up): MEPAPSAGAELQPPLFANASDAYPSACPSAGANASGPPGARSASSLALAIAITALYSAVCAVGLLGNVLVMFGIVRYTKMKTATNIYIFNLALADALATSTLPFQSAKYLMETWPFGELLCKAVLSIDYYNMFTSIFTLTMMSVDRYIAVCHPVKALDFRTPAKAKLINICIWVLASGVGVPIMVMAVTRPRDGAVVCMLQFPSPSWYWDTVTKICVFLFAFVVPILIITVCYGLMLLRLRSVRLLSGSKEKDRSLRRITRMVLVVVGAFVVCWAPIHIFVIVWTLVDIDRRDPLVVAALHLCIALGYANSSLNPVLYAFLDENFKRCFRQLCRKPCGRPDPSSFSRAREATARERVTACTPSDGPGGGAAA
Active calls of the source: *; . = not tested or not shown.

SMILES	NTR1 agonist	MC4R antagonist	NR1D1 modulator	MC4R barr agon	PG9 Ab binder	MC4R barr ag	MOR-DOR barr ag
O=C(Nc1ccc2c(c1)Cc1ccccc1-2)c1cc2ccccc2o1	0	4	6	13*	-2	-1	3
CC(C)(C)c1ccc(-c2nnc(NC(=O)c3ccccc3)s2)cc1	6	13	21	4	0	.	.
CCc1cc2c(nc1CC)CCCN2S(=O)(=O)c1ccc(C(F)(F)F)cc1	.	.	-1	.	-1	.	.
C[N+]1(C)CCN(CC(O)(c2ccccc2)C2CCCCC2)CC1 (stereo unspecified)	.	.	3	.	.	.	.
CCC(C)c1ccc(NC(=S)NC2CCN(Cc3ccccc3)CC2)cc1 (stereo unspecified)	7	13	-4	15*	-2	22*	14
Cc1ccccc1-c1nc(-c2ccc(NC(=O)c3ccc4c(c3)OCO4)cc2)no1	7	15	4	23*	0	17*	4
Nc1nc(-c2cccs2)c(CC(=O)O)s1	1	9	3	0	-2	.	.
CCC(=O)N1CCN(c2ccc(NC(=O)c3ccc4ccccc4c3)cc2)CC1	3	3	4	17*	-1	6	10
Cc1cccc(C(=O)Nc2sc3c(c2C#N)CCCCC3)c1	5	-2	0	17*	1	-1	5
COc1ccc(S(=O)(=O)N(C)CC(=O)Nc2ccc(C(F)(F)F)cc2)cc1Cl	10	4	3	17*	0	5	8
O=C(COCc1ccccc1)N1CC[C@H]2[C@H](CCCN2Cc2ccc(F)cc2)C1	.	.	-7	.	.	.	.
COc1ccc(OCC(=O)Nc2cc3oc4ccccc4c3cc2OC)cc1	18	-7	.	38*	.	12*	14
CCOC(=O)c1ccc(NC(=O)Nc2cc(C)on2)cc1	1	1	3	11*	-1	4	7
CC(C)Oc1ccc(F)cc1-c1cc(C(=O)Nc2ccccc2)[nH]n1	.	9	-6	-1	-1	.	.
CCC(=O)N1N=C(c2ccccc2)CC1c1ccccc1 (stereo unspecified)	1	0	-1	-1	0	.	.
O=C(CN1c2ccccc2Sc2ccccc21)NNC(=O)Nc1ccc(Cl)c(Cl)c1	8	5	7	23*	0	6	1
Cc1ccc(NC(=O)c2ccc(OC(=O)CCN3C(=O)c4ccccc4C3=O)cc2)cc1	0	6	-7	12*	-1	2	3
CC(C)CCNc1ncnc2c1nnn2Cc1ccccc1Cl	-1	1	1	18*	4	4	5
Cc1nc(C)c(NC(=O)N2CCc3ccccc32)cc1NC(=O)N1CCc2ccccc21	-1	19	-4	25*	-1	-3	0
Cc1cc(C)c2nc(Nc3nc(CSc4nc5ccccc5[nH]4)cc(=O)[nH]3)nc(C)c2c1	.	-4	4	1	1	.	.
CC(C)[C@@H]1CC[C@@H](C)C[C@H]1OC[B-](F)(F)F	.	.	1	.	-1	.	.
Cc1ccc(C)c(OCCC(=O)OCC(=O)NC(=O)NC2CCCC2)c1	2	8	1	14*	0	3	8
O=C(COc1cccc2ccccc12)N/N=C/C=C/c1ccccc1	4	3	-1	9.7*	0	4	6
CN(C)c1ccc(-c2nn3c(-c4ccco4)nnc3s2)cc1	.	.	-25	.	.	.	.
O=C(CNC(=S)N(CCCN1CCOCC1)Cc1cccs1)N1CCCC1	0	2	-4	1	1	.	.
SMILES	NTR1 agonist	MC4R antagonist	NR1D1 modulator	MC4R barr agon	PG9 Ab binder	MC4R barr ag	MOR-DOR barr ag
Cc1sc2nc(SCC(=O)NCc3ccco3)n(C)c(=O)c2c1C	1	-2	3	0	2	.	.
COC(=O)C[C@H]1CC[C@@H]2[C@H](COc3ccc(NC(=O)NCc4ccccc4)cc3C(=O)N2C)O1	.	.	9	.	.	.	.
COc1ccc(-c2cnc3c(NC(C)=O)cc(-c4ccc(S(C)(=O)=O)cc4)cn23)cc1OC	.	5	4	11*	-1	9.8*	3
O=C(N/N=C/c1ccc(OCc2ccccc2)cc1)c1cccs1	8	1	-2	13*	0	20*	8
CC(=O)Nc1cc(-c2cccc(C(=O)NCCN(C)C)c2)cn2c(-c3cccc(C(F)(F)F)c3)cnc12	.	0	4	42*	0	23*	8
Cc1cccc(N(Cc2cc3ccc(C)cc3[nH]c2=O)S(=O)(=O)c2ccccc2)c1	8	-5	21	2	-1	.	.
Cc1sc2ncnc(SCC(=O)c3cccs3)c2c1C	0	-1	18	43*	8	4	6
C=CCN1[C@@H](CC(C)C)COc2cccc(F)c2S1(=O)=O	.	.	0	.	.	.	.
O=C1[C@H]2[C@H](C=CC[C@H]2C(=O)N2CCN(c3ccccc3)CC2)CCN1Cc1ccc(Cl)c(Cl)c1	11	15	5	69*	1	15*	4
O=C(c1cnc2ccc3ccccc3c2c1)c1cc(F)ccc1O	12	8	6	22*	1	-4	5
Cc1ccc(Nc2nc3ccccc3c(=O)[nH]2)cc1C	2	4	0	7	0	.	.
Cc1ccc(C)c(OCc2ccc(C(=O)Nc3ccc([N+](=O)[O-])cn3)o2)c1	0	4	2	16*	0	-1	5
Nc1ccc(/C=C/C(=O)c2ccco2)cc1	0	-9	-3	0	-4	.	.
Cc1ccccc1CN1CCCCC(NC(=O)C2CCCC2)C1=O (stereo unspecified)	.	.	2	.	.	.	.
Cc1c(CCOC(=O)C23CC4(C)CC(C)(CC(C)(C4)C2)C3)sc[n+]1CC(=O)c1ccccc1	5	-2	4	17*	-1	16*	18
COc1cc(NC(=O)c2ccc(-c3cn[nH]c3)c3ccoc23)cc(OC)c1OC	.	10	-3	-2	0	.	.
O=C(O)c1nn(CCOc2ccc(Cl)cc2Cl)c(=O)c2ccccc12	4	0	-1	18*	1	0	6
Cc1ccc(C(=O)N/C(=C\c2ccc(-c3ccc(Br)cc3)o2)C(=O)NCCCN(C)C)cc1	5	12	0	11*	-9	9.1*	10
Cc1cc(OCCN2CCC(Cc3ccccc3)CC2)ccc1[N+](=O)[O-]	2	12	4	14*	1	4	9
CCN(CC)c1ccc(N=Nc2nn(C)c(C)c2[N+](=O)[O-])cc1	7	7	5	-4	-19	.	.
